The values that follow come from ChEMBL document CHEMBL5252546, “Salutaxel, a Conjugate of Docetaxel and a Muramyl Dipeptide (MDP) Analogue, Acts as Multifunctional Prodrug That Inhibits Tumor Growth and Metastasis” (J Med Chem, 2018).

A short description of data set [1]: Prodrug conversion in mouse plasma implanted with mouse 4T1 cells assessed as half life of docetaxel at 4 mg/kg,iv measured upto 72 hrs. Format: ADME, organism-based. Particulars: in vivo.
A short description of data set [2]: Toxicity in Beagle dog assessed as decrease in blood pressure at 1 to 4 mg/kg,iv. Particulars: in vivo, dose 1-4 mg/kg. The data set is classed as organism-based, Canis lupus familiaris.
Data set [3] in a line: AUC (0-t) in male Beagle dog at 2 mg/kg,iv measured upto 24 hrs. The data set is classed as ADME, organism-based, Canis lupus familiaris. Particulars: in vivo. The arrangement: dose 2 mg/kg, time < 24 hrs, route iv. The gist of the method:
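Single iv dose: rats 2, 4 or 8 mg/kg by intravenous injection; Beagle dogs 1, 2 or 4 mg/kg by intravenous infusion. Plasma concentration–time data were analysed by sex and pooled. Reported parameters: Cmax, Tmax, AUC0−t, AUC0−∞, MRT0−∞, t1/2, CL, Vss, given as mean ± SD.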

The subject of a further data set is SF-295. The experiment in a line: Antiproliferative activity against human SF-295 cells assessed inhibition of cell growth incubated for 72 hrs by SRB assay. The conditions noted are these: SF-295, 72 h. The data set is classed as functional, cell-based. (In SRB staining, fixed cells bind dye roughly in proportion to their protein.)
Data set [4] can be described thus: MRT (0 to infinity) in male Beagle dog at 4 mg/kg,iv measured upto 24 hrs. The data set is classed as ADME, organism-based, Canis lupus familiaris. Particulars: in vivo.
A short description of data set [5]: Toxicity in Beagle dog assessed as decrease in body temperature at 1 to 4 mg/kg,iv measured after 1 to 4 hrs. The data set is classed as organism-based, Canis lupus familiaris. Particulars: in vivo, dose lower 1 mg/kg, time lower 1 hrs, dose upper 4 mg/kg, time upper 4 hrs.
A short description of data set [6]: Toxicity in BALB/c mouse xenografted with human NCI-H1975 cells assessed as body weight loss at 10 mg/kg,iv administrated once per week for 3 weeks. Format: organism-based. The conditions noted are these: in vivo, 504 h.
Data set [7] in a line: MRT (0 to infinity) in female rat at 2 mg/kg,iv measured upto 24 hrs. Format: ADME, organism-based. Particulars: in vivo.
The nature of data set [8]: Drug metabolism in rat plasma assessed as metabolite docetaxel formation at 4 mg/kg,iv measured after 24 hrs. Format: ADME, organism-based. Particulars: in vivo.
The nature of data set [9]: Toxicity in Beagle dog assessed as facial swelling at 3 to 18 mg/kg,iv measured upto 24 hrs. The data set is classed as organism-based, Canis lupus familiaris. Particulars: in vivo, dose 3-18 mg/kg.
The nature of data set [10]: Half life in rat at 2 mg/kg,iv measured upto 24 hrs. Format: ADME, organism-based. The conditions noted are these: in vivo.
A short description of data set [11]: Half life in female rat at 2 mg/kg,iv measured upto 24 hrs. The data set is classed as ADME, organism-based. The conditions noted are these: in vivo.
Data set [12] can be described thus: MRT (0 to infinity) in female Beagle dog at 4 mg/kg,iv measured upto 24 hrs. Format: ADME, organism-based, Canis lupus familiaris. Particulars: in vivo.
The nature of data set [13]: Stability in dog plasma assessed as compound remaining at 1 uM incubated for 6 hrs. The data set is classed as ADME, cell-free, Canis lupus familiaris.
Data set [14] in a line: Clearance in Beagle dog at 1 mg/kg,iv measured upto 24 hrs. The data set is classed as ADME, organism-based, Canis lupus familiaris. The conditions noted are these: in vivo. The gist of the method: (§1)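 Beagle dogs were given a single iv infusion at 1, 2 or 4 mg/kg. Plasma parent drug and released docetaxel were followed over time. Cmax, Tmax, AUC, MRT, t1/2, CL and Vss were reported by sex and for all dogs combined.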

Data set [15] in a line: Cmax in male Beagle dog at 1 mg/kg,iv measured upto 24 hrs. The data set is classed as ADME, organism-based, Canis lupus familiaris. The arrangement: dose 1 mg/kg, time < 24 hrs, route iv. The conditions noted are these: in vivo. The gist of the method:
as §1

Data set [16] is described as follows: Drug distribution in rat small intestine at 4 mg/kg,iv measured by 0.25 hrs. Particulars: in vivo. The data set is classed as ADME, organism-based. The gist of the method:
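Rats received 4 mg/kg iv. Parent drug and released docetaxel were assayed in tissues and plasma from the first sampling at 0.25 h to 24 h. The lower limit of quantitation was 200 ng/g.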

A short description of data set [17]: Cmax in female rat at 2 mg/kg,iv measured upto 24 hrs. The data set is classed as ADME, organism-based. Also noted: time < 24 hrs, dose 2 mg/kg, route iv. The conditions noted are these: in vivo. An outline of the steps:
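Rats were given a single iv injection at 2, 4 or 8 mg/kg. Plasma parent drug and released docetaxel were followed over time. Cmax, Tmax, AUC, MRT, t1/2, CL and Vss were reported for males, females and all animals combined.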

The nature of data set [18]: Toxicity in BALB/c mouse xenografted with human NCI-H1975 cells assessed as side effects at 5.7 mg/kg,iv administrated once per week for 3 weeks. The data set is classed as organism-based. The conditions noted are these: in vivo, 504 h. The gist of the method: (§2)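 Nude BALB/c nu/nu mice received subcutaneous human tumour cells into the right flank. Dosing started at mean tumour volume of 100–120 mm3, iv once weekly for 3 weeks; the taxane arm was an equimolar control. Body weight and overt side effects were monitored. Mean ± SEM, n = 8.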
In general terms: In xenograft studies the graft and the host belong to different species.

The subject of data set [19] is 4T1. Nature of the data set: Antitumor activity against mouse 4T1 cells implanted in BALB/c mouse assessed as decrease in tumor MMP2 expression level at 5.7 mg/kg,iv administrated once per week for 4 weeks in presence of compound 5b by western blot assay. The data set is classed as functional, organism-based. The gist of the method: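 4T1 cells injected into mammary fat pads of BALB/c mice. Saline vehicle or test article given iv once weekly for 4 weeks. Spleen, lung and tumor lysates immunoblotted for MMP2/MMP9 with β-actin as loading control. Bands averaged over five mice per group, representative of two independent experiments.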
A general note: Immunoblotting shows a protein as a band on a membrane.

Data set [20] in a line: Toxicity in BALB/c mouse xenografted with human NCI-H1975 cells assessed as body weight loss at 5.7 mg/kg,iv administrated once per week for 3 weeks. Format: organism-based. Particulars: in vivo, 504 h. An outline of the steps:
as §2

Data set [21] relates to 4T1. Nature of the data set: Antitumor activity against mouse 4T1 cells implanted in BALB/c mouse assessed as decrease in tumor MMP9 expression level at 5.7 mg/kg,iv administrated once per week for 4 weeks in presence of MDA-205 by western blot assay. The data set is classed as functional, organism-based. The gist of the method:
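Tumour-bearing BALB/c mice (4T1 cells into mammary fat pad) given iv saline vehicle or test agents once weekly for 4 weeks. Tumours excised and probed by western blot for MMP9, MMP2 and NOD1, β-actin as loading control. Bands averaged over five mice per group; representative of two independent experiments.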

The nature of data set [22]: Drug concentration in plasma of rat at 2.28 mg/kg,iv measured upto 24 hrs. Format: ADME, organism-based. Particulars: in vivo. The gist of the method: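 Taxane given as a single intravenous dose: 2.28 mg/kg to rats by injection and 1.14 mg/kg to Beagle dogs by infusion. Plasma concentrations were then measured.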

Active and inactive are the calls of the source. No cut-off for these calls is given here.

The AUC(0-t) is exposure summed from dosing to a finite time, without extrapolation to infinity. The term IC50 denotes the point on the concentration scale where inhibition reaches its midpoint. Broadly, the MRT inf is the average time that molecules of a dose stay in the body. A word on the half-life: it is how long it takes for the measured level to halve. A higher half-life goes with slow decline. Broadly, the clearance is a measure of how efficiently the substance is removed, as volume per time. For orientation: Cmax means the peak of the concentration-time curve.

In the case of `CC(=O)O[C@@]12CO[C@@H]1C[C@H](O)[C@@]1(C)C(=O)[C@H](O)C3=C(C)[C@@H](OC(=O)[C@H](OC(=O)CCC(=O)NCCCC[C@H](NC(=O)CC[C@@H](NC(=O)[C@H](C)NC(=O)/C=C/c4ccc(F)cc4Cl)C(N)=O)C(=O)O)[C@@H](NC(=O)OC(C)(C)C)c4ccccc4)C[C@@](O)([C@@H](OC(=O)c4ccccc4)[C@H]21)C3(C)C`, in [1], the t1/2 is 178 min. Further, the Activity result in [2] is given as “Toxic”; in data set [5], “Non-Toxic”; in data set [6], “Non-Toxic”; in [9], “Toxic”. This compound also returned an AUC(0-t) at 24 h in data set [3] of 4840 ng·h/mL. The compound also returned an IC50 with SF-295 of 16.3 nM. Also, the mean residence time MRT inf in data set [4] was found to be 16.5 min; in [7], 8.64 min; in [12], 26 min. Besides, in data set [8], the Drug metabolism result is on record as “Metabolite_Detected”. Further, the values for the half-life in data set [10] and in data set [11] were 7.8 min and 6.6 min, respectively. For the same compound, the Stability entry in data set [13] is “Stable”. Also, the clearance in data set [14] was found to be 11.5 mL/min/kg. Also, the Cmax in data set [15] is 3740 ng/mL; in [17], 14600 ng/mL. Also, in data set [16], the Drug uptake result is reported as “Active”.
Regarding `CC(=O)O[C@@]12CO[C@@H]1C[C@H](O)[C@@]1(C)C(=O)[C@H](O)C3=C(C)[C@@H](OC(=O)[C@H](O)[C@@H](NC(=O)OC(C)(C)C)c4ccccc4)C[C@@](O)([C@@H](OC(=O)c4ccccc4)[C@H]21)C3(C)C` [DOCETAXEL ANHYDROUS], the Activity result in data set [18] and in [20] was “Non-Toxic” each time. Also, the outcome in the data set with 4T1 [19] and with 4T1 [21] was inactive. The compound also came in with a Drug uptake in data set [22] of 45%.
